Test results from ChEMBL document CHEMBL4706601, “The endocannabinoid system dual-target ligand N-cycloheptyl-1,2-dihydro-5-bromo-1-(4-fluorobenzyl)-6-methyl-2-oxo-pyridine-3-carboxamide improves disease severity in a mouse model of multiple sclerosis” (Eur J Med Chem, 2020).
The source made the active and inactive calls. No cut-off for these calls is given here.

Biological target: Cannabinoid receptor 1 (Rattus norvegicus) (UniProt P20272)
Test: Agonist activity at CB1R in Sprague-Dawley rat hippocampal synaptosomes assessed as inhibition of 4-AP evoked glutamate release at 1 uM preincubated for 8 mins followed by 4-AP addition by HPLC analysis
Format: subcellular
Conditions: Hippocampus
In short: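 Rat (male Sprague Dawley, 200-250 g) hippocampal synaptosomes from Percoll gradient, superfused at 37 °C (0.5 ml/min); 4-AP 600 μM for 2 min. Compounds and antagonists (SR141716A, SR144528, 1 μM) added 8 min before 4-AP and kept during it; basal effects tested by 2-min exposure alone. Endogenous glutamate by HPLC as pmol/mg protein; overflow = stimulated minus basal in control chambers; n = 3–9, triplicate.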

Chain of Cannabinoid receptor 1 (Rattus norvegicus) (P20272 whole entry): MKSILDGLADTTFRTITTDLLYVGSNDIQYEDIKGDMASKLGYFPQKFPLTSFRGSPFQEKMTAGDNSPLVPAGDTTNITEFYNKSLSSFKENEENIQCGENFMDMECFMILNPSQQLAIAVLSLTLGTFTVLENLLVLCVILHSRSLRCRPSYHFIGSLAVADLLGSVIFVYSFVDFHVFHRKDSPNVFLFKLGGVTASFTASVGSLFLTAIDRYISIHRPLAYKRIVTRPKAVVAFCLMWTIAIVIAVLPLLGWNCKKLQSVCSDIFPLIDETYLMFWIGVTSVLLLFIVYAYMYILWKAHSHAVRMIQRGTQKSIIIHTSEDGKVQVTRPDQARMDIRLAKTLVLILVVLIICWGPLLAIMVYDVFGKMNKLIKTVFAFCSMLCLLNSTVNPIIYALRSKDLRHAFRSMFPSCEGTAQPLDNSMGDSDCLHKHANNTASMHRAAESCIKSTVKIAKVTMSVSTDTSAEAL

## Cc1c(Br)cc(C(=O)NC2CCCCCC2)c(=O)n1Cc1ccc(F)cc1
  Activity: inactive
